Results on three compounds are retold here after PMC3230563 (International Journal of Nanomedicine, 2011).

Data set [1] deals with rat. The conditions noted are these: oral, no reference given; cited from earlier work.
Data set [2] can be described thus: In vivo pharmacokinetics in rats. Further details: species or system Male Wistar rats. The following applies: for half-life: T1/2, rat; for Tmax: Tmax average. The essentials: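 Fasted (12 h) male Wistar rats under 0.5% isoflurane received 200 μg/kg in isotonic solution by tail-vein bolus (n = 4). Serial intracardiac blood went into 0.109 M citrate from 2 min to 24 h, and plasma was stored at −20°C. Concentration came from an anti-Xa chromogenic calibration curve, with over-range samples diluted in human normal plasma. Noncompartmental PK used trapezoidal AUC; bioavailability was the dose-corrected oral/IV AUC ratio.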

The mark [3] stands for this setting: male, Wistar, rat, plasma, iv, 200 ug/kg.
[4] abbreviates: male, Wistar, rat, plasma, iv, 200 ug/kg, IV bolus.
Setting [5] is: male, Wistar, rat, plasma, po, 5 mg/kg.
Where [6] appears, read: male, Wistar, rat, plasma, po, 5 mg/kg, 5 mg/kg Fp.
Setting [7] is: male, Wistar, rat, plasma, sc, 200 ug/kg.
The mark [8] stands for this setting: rat, IV bolus, 200 μg/kg, listed as IV Fp solution.

Take `CCCCCCCCCCCCCCCC[N+](C)(C)C` [CTAB, hexadecyltrimethyl ammonium bromide]: in data set [1], the median lethal dose (LD50) (usually the dose expected to kill half of the subjects tested) is 410 mg/kg.

In the case of `CO[C@H]1O[C@H](COS(=O)(=O)O)[C@@H](O[C@@H]2O[C@@H](C(=O)O)[C@@H](O[C@H]3O[C@H](COS(=O)(=O)O)[C@@H](O[C@@H]4O[C@H](C(=O)O)[C@@H](O[C@H]5O[C@H](COS(=O)(=O)O)[C@@H](O)[C@H](O)[C@H]5NS(=O)(=O)O)[C@H](O)[C@H]4O)[C@H](OS(=O)(=O)O)[C@H]3NS(=O)(=O)O)[C@H](O)[C@H]2OS(=O)(=O)O)[C@H](O)[C@H]1NS(=O)(=O)O` [Fp, fondaparinux], the results for the area under the curve AUC(0-inf) in data set [2] (setting [3]), in data set [2] (setting [5]) and in data set [2] (setting [7]) were 2300 ng·h/mL, 812 ng·h/mL and 2570 ng·h/mL, respectively. In addition, the values for the maximum concentration (Cmax) in data set [2] (setting [3]), in data set [2] (setting [5]) and in data set [2] (setting [7]) were 1420 ± 120 ng/mL, 60 ± 20 ng/mL and 836 ± 190 ng/mL, respectively. For the same compound, the bioavailability (commonly the share of a dose that reaches the circulation, judged against a reference dose that is usually intravenous) in data set [2] (male, Wistar, rat, plasma, iv, 200 ug/kg, Absolute bioavailability, IV bolus, 200 μg/kg (reference)) was determined as 100%. Moreover, the MRT (usually the average time that molecules of a dose stay in the body) in data set [2] (male, Wistar, rat, plasma, iv, 200 ug/kg, MRT, IV bolus) is 1.17 h; in data set [2] (male, Wistar, rat, plasma, po, 5 mg/kg, MRT, 5 mg/kg Fp), 1.36 h; in data set [2] (male, Wistar, rat, plasma, sc, 200 ug/kg, MRT), 3.87 h; in data set [2] (setting [8]) it was 1.8028 ± 0.4345 h. Also, the half-life (in general, how long it takes for the measured level to halve) in data set [2] (setting [4]) was found to be 1.8 h; in data set [2] (setting [6]), 0.862 ± 0.607 h; in data set [2] (setting [7]) it was 1.47 ± 1.4 h. Also, the results for the Tmax in data set [2] (setting [4]), in data set [2] (setting [6]) and in data set [2] (setting [7]) were 0.0333 h, 2 h and at most 1 h, respectively. For the same compound, the “anti-Xa level in rat plasma” value in data set [2] (oral Fp solution alone, 0.5, 2 mg/kg, limit of quantification 0.01 μg/mL) was “below the limit of quantification”. Moreover, the Clearance was 490.52 ± 14.74 µL/min in data set [2] (rat, IV bolus, 200 μg/kg); 493.89 ± 5.478 µL/min in data set [2] (rat, SC, 200 μg/kg); 455.43 ± 14.51 µL/min in data set [2] (rat, oral, 5 mg/kg Fp). For the same compound, the T1/2 in data set [2] (setting [8]) amounted to 1.175 ± 0.2938 h. The Absolute bioavailability in data set [2] (rat, SC, 200 μg/kg, dose corrected AUC versus IV, listed as SC Fp solution) is on record as 115.84 ± 17.92 (4) %. Also, the Tmax average in data set [2] (rat, SC, 200 μg/kg, listed as SC Fp solution) turned out to be 1 h.

Take `CCCCCCCCCCCCCCCCCCN` [SA, stearylamine]: the 50% lethal dose (LD50) in data set [1] is on record as 1395 mg/kg.
